The values that follow come from ChEMBL document CHEMBL1150373, “Selection of phage-displayed peptides that bind to a particular ligand-bound antibody” (Bioorg Med Chem, 2008).

Peptide text beside a SMILES is read from it.

The nature of experiment [1]: Binding affinity to mouse-human chimeric antibody 93F3.
The nature of experiment [2]: Binding affinity to fragment antigen binding portion of mouse-human chimeric 93F3 antibody assessed as relative signal by ELISA in presence of 10 uM 2-acetylcyclohexanone. In short, it runs like this:
(§1)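 Antibody 93F3 coated on microtiter wells (1 µg/25 µL PBS, 37 °C 1 h), blocked with 3% BSA/PBS at 37 °C 1 h. Phage culture supernatant was added with diketone (final 10 µM, from 20 µM in 1% DMSO/PBS) or PBS alone, then incubated 37 °C 1 h. Wells washed with water; bound phage detected with anti-M13–HRP plus ABTS/H2O2, A405.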

Experiment [3] can be described thus: Binding affinity to fragment antigen binding portion of mouse-human chimeric 93F3 antibody assessed as relative signal by ELISA. In short, it runs like this: as §1
(ELISA stands for enzyme-linked immunosorbent assay.)

Experiment [4] can be described thus: Binding affinity to fragment antigen binding portion of mouse-human chimeric 93F3 antibody assessed as relative signal by ELISA in presence of 10 uM 5-{[4-(3,5-dioxohexyl)phenyl]amino}-5-oxopentanoic acid. In short, it runs like this: as §1
Experiment [5] is described as follows: Binding affinity to fragment antigen binding portion of mouse-human chimeric 93F3 antibody assessed as relative signal by ELISA in presence of 10 uM 6-(4-nitrophenyl)hexane-2,4-dione. In short, it runs like this:
as §1

Take `CC(=O)CC(=O)CCc1ccccc1`: the Kd in experiment [1] was 1000 nM. This lies in the single-digit micromolar range.

On to `CC(C)C[C@@H](NC(=O)[C@H](Cc1ccc(O)cc1)NC(=O)[C@@H](N)Cc1c[nH]c2ccccc12)C(=O)N1CCC[C@H]1C(=O)N[C@@H](CC(=O)O)C(=O)N[C@@H](CC(N)=O)C(=O)N1CCC[C@H]1C(=O)N[C@@H](CO)C(=O)N[C@H](C(=O)N[C@@H](Cc1c[nH]c2ccccc12)C(=O)N[C@@H](Cc1cnc[nH]1)C(=O)N[C@H](C(=O)O)[C@@H](C)O)[C@@H](C)O`, for which the Activity in experiment [2] is 0.7; in experiment [3], 1; in experiment [4], 0.1; in experiment [5], 0.1.

Turning to `C[C@H](O)[C@H](NC(=O)[C@@H]1CCCN1C(=O)[C@H](Cc1ccccc1)NC(=O)[C@H](Cc1c[nH]c2ccccc12)NC(=O)[C@H](Cc1c[nH]c2ccccc12)NC(=O)[C@@H]1CCCN1C(=O)[C@@H](N)CS)C(=O)N[C@@H](CCC(N)=O)C(=O)N[C@@H](CS)C(=O)O`, the Activity in experiment [2] was determined as 1; in experiment [3] it was 0.2; in experiment [4], 0.1; in experiment [5], 0.1.

As for `CC(C)C[C@H](NC(=O)[C@H](Cc1cnc[nH]1)NC(=O)[C@H](Cc1c[nH]c2ccccc12)NC(=O)[C@@H]1CCCN1C(=O)[C@@H](N)CS)C(=O)N[C@@H](CC(C)C)C(=O)N1CCC[C@H]1C(=O)N[C@@H](Cc1ccccc1)C(=O)N[C@@H](CS)C(=O)O` (H-CPWHLLPFC-OH), the Activity in experiment [2] stood at 0.8; in experiment [3], 1; in experiment [4] it was 0.1; in experiment [5], 0.2.

As for `CC(C)C[C@H](NC(=O)[C@H](C)NC(=O)[C@H](Cc1cnc[nH]1)NC(=O)[C@@H](NC(=O)[C@H](CC(C)C)NC(=O)[C@@H]1CCCN1C(=O)[C@H](CO)NC(=O)[C@@H](N)CS)[C@@H](C)O)C(=O)N[C@@H](CS)C(=O)O` (H-CSPLTHALC-OH), the Activity in experiment [2] amounted to 0.2; in experiment [3], 0.2; in experiment [4] it was 1; in experiment [5], 0.2.

Consider `CC(C)C[C@H](NC(=O)[C@H](Cc1c[nH]c2ccccc12)NC(=O)[C@H](Cc1cnc[nH]1)NC(=O)[C@@H](NC(=O)[C@H](Cc1ccccc1)NC(=O)[C@@H]1CCCN1C(=O)[C@@H](NC(=O)[C@@H](N)CS)[C@@H](C)O)[C@@H](C)O)C(=O)N[C@@H](CS)C(=O)O` (H-CTPFTHWLC-OH), for which the Activity is 0.1 in experiment [2], 0.1 in experiment [3], 1 in experiment [4] and 0.1 in experiment [5].

As to H-QVPWSYLANGLL-OH, the Activity in experiment [2] is 0.7; in experiment [3] it was 1; in experiment [4] it was 0.1; in experiment [5] it was 0.2.

Usually Kd stands for the free concentration of one partner at which half of the binding sites on the other are occupied at equilibrium, for simple one-to-one binding.
